Laboratory results reported in ChEMBL document CHEMBL1828538, “Synthesis and pharmacological evaluation of indole-based sigma receptor ligands” (Eur J Med Chem, 2011).

Experiments:
[1] = molecular target: Sigma non-opioid intracellular receptor 1 (Rattus norvegicus, UniProt Q9R0C9); test: Displacement of (-)-[3H]pentazocine from sigma 1 receptor in rat brain membrane after 120 mins; assay type: cell membranes
[2] = Displacement of [3H]di-o-tolylguanidine from sigma 2 receptor in rat brain membrane after 120 mins; assay type: cell membranes
Procedure, shortened: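 Rat whole-brain homogenate without cerebellum (400–500 μg) incubated with 3 nM [3H]DTG plus 300 nM (+)-pentazocine to mask sigma-1 sites. Filtration through PEI-soaked glass fiber, scintillation counting, run in duplicate. Ki by Cheng-Prusoff.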

Rattus norvegicus = organism: Rattus norvegicus; test: Selectivity ratio of Ki for sigma 1 receptor in rat brain membrane to sigma 2 receptor in rat brain membrane; assay type: cell membranes
[3] = Binding affinity to sigma 2 receptor
Procedure, shortened: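 Rat whole-brain homogenate without cerebellum (400–500 μg) incubated with 3 nM [3H]DTG plus 300 nM (+)-pentazocine to mask sigma-1 sites. […] Filtration through PEI-soaked glass fiber, scintillation counting, run in duplicate. Ki by Cheng-Prusoff.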

Sequence of Sigma non-opioid intracellular receptor 1 (Q9R0C9 whole entry): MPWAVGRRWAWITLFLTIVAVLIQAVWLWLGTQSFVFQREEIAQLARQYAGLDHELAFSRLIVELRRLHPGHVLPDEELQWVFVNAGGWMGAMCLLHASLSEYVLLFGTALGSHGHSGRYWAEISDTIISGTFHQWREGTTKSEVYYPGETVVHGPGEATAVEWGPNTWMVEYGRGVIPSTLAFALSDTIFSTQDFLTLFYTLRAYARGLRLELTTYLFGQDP

Question: With COc1cc2c(cc1OC)CN(CCCCn1cc(-c3ccoc3)c3ccccc31)CC2 as the compound, how does the Ki [1] read?
Answer: 614 nM

Question: What about the Ki [2] of the same compound?
Answer: 12 nM

Question: What about the Ratio Ki (Rattus norvegicus) of the same compound?
Answer: 51.1

Question: For CC(=O)c1ccc2c(ccn2CCCCN2CCN(C3CCCCC3)CC2)c1, which Ki [1] is on record?
Answer: 5.33 nM

Question: What about the Ki [2] of the same compound?
Answer: 2.31 nM

Question: What about the Ratio Ki (Rattus norvegicus) of the same compound?
Answer: 2.3

Question: For Fc1ccc(-c2cn(CCCCN3CCN(C4CCCCC4)CC3)c3ccccc23)cc1, which Ratio Ki (Rattus norvegicus) is on record?
Answer: 4

Question: Which Ki [1] does the source give for Fc1ccc(N2CCN(CCCCn3cc(-c4ccccc4)c4ccccc43)CC2)cc1 here?
Answer: 222 nM

Question: What about the Ki [2] of the same compound?
Answer: 9.96 nM

Question: What about the Ratio Ki (Rattus norvegicus) of the same compound?
Answer: 22.3

Question: Which results are given for Fc1ccc(N2CCN(CCCCn3ccc4ccccc43)CC2)cc1?
Answer: Ki [1]: 71.5 nM; Ratio Ki (Rattus norvegicus): 5.4

Question: Which Ki [1] does the source give for c1ccc2c(c1)c(-c1ccoc1)cn2CCCCN1CCN(C2CCCCC2)CC1 here?
Answer: 34.5 nM

Question: What about the Ki [2] of the same compound?
Answer: 10.1 nM

Question: And the Ratio Ki (Rattus norvegicus)?
Answer: 3.4

Question: For COc1cc2c(cc1OC)CN(CCCCNC(=O)c1cc(Br)cc(OC)c1OC)CC2, which Ki [3] is on record?
Answer: 8.2 nM

Question: For COc1cc2c(cc1OC)CN(CCCCn1cc(-c3ccccc3)c3ccccc31)CC2, which Ki [1] is on record?
Answer: 714 nM

Question: And the Ki [2]?
Answer: 46.3 nM

Question: And the Ratio Ki (Rattus norvegicus)?
Answer: 15.4

Question: For COc1cc2c(cc1OC)CN(CCCCn1ccc3cc(C(C)=O)ccc31)CC2, which Ki [1] is on record?
Answer: 14.6 nM

Question: What about the Ki [2] of the same compound?
Answer: 1.42 nM

Question: What about the Ratio Ki (Rattus norvegicus) of the same compound?
Answer: 10.2

Question: Which Ki [1] does the source give for COc1cc2c(cc1OC)CN(CCCCn1ccc3ccccc31)CC2 here?
Answer: 141 nM

Question: For c1ccc(-c2cn(CCCCN3CCN(C4CCCCC4)CC3)c3ccccc23)cc1, which Ki [1] is on record?
Answer: 92.4 nM

Question: And the Ki [2]?
Answer: 12.3 nM

Question: What about the Ratio Ki (Rattus norvegicus) of the same compound?
Answer: 7.5

Question: Which results are given for CC(=O)c1ccc2c(ccn2CCCCN2CCN(c3ccc(F)cc3)CC2)c1?
Answer: Ki [1]: 2.13 nM; Ki [2]: 3.3 nM; Ratio Ki (Rattus norvegicus): 0.6

Question: With Fc1ccc(N2CCN(CCCCn3cc(-c4ccoc4)c4ccccc43)CC2)cc1 as the compound, how does the Ki [1] read?
Answer: 279 nM

Question: And the Ki [2]?
Answer: 157 nM

Question: What about the Ratio Ki (Rattus norvegicus) of the same compound?
Answer: 1.8
